“And” between values parts separate entries of the source, which are not always exact repeats. Equal entries are not always repeated. “Also recorded” adds a separate entry of the source. Where two headings read alike, the source gives them in different places. Marks after values point to notes of the source that are not given here.
Columns and labels:
[1] = Emission spectra and emission quantum yield in PBS; type: physicochemical; conditions: PBS pH 7.4, ≤1% DMSO, air-equilibrated; for emission quantum yield Φ: relative to quinine sulfate
In short: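 Spectra were taken in PBS pH 7.4 with ≤1% DMSO. Quantum yield was set relative to quinine sulfate (Φ = 0.52, 0.5 M H2SO4), cross-checked against harmaline (Φ = 0.32, 0.05 M H2SO4). Excitation was 350 nm, keeping absorbance below 0.1. At least five concentrations of sample and standard were measured. Absorbance at 350 nm was plotted against integrated emission.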

[2] = tested on: HeLa cells; assay: MTT cytotoxicity assay in HeLa cells; type: cell-based; conditions: 48 h incubation
In short: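 HeLa cells were grown in DMEM with 10% FBS at 37 °C, 5% CO2. Cells were seeded at 4000/well and rested 24 h, then medium was replaced with test-compound dilutions for 48 h. Stocks were in PBS or DMSO. MTT (1 mg/mL in DMEM) was added for 4 h. Formazan was dissolved in 8:1 DMSO/pH 10 glycine buffer and read at 570 nm. Viability was normalised to untreated wells: three independent experiments, six replicates per concentration.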

[3] = Luminescence lifetime measurements in PBS; type: physicochemical; conditions: for luminescence lifetime τ: air-equilibrated PBS, 10 μM; for luminescence lifetime τN2: nitrogen-saturated PBS (pH 7.4)
In short: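 Test compound was measured at 10 μM in PBS. Time-resolved photon counts were collected in 40 ns bins and fitted to a standard exponential decay. For deoxygenated samples, nitrogen was bubbled through the PBS solution for 20 min before measurement.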

[4] = Cyclic voltammetry in acetonitrile; type: physicochemical; conditions: 0.10 M TBAP, irreversible reduction peak
[5] = tested on: HeLa cells; assay: Mitochondria morphology; type: cell-based; conditions: 10 μM, up to 30 min
In short: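 HeLa cells were loaded with MitoTracker Red FM and Hoechst 33342 for 30 min, then washed. At the microscope, test compound was added to 10 μM final in HEPES imaging buffer (pH 7.4). Confocal images were taken every 2 min up to 30 min: MitoTracker ex 561/em 630–700 nm, Hoechst ex 405/em 410–550 nm. Individual mitochondria were counted in ImageJ at 0, 14 and 30 min, alongside untreated cells.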

[6] = tested on: HeLa cells; assay: Puromycin incorporation assay; type: cell-based; conditions: 10 μM, 2 h, then puromycin
In short: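 HeLa cells were exposed for 2 h to 10 μM test compound or DMSO vehicle. Puromycin (10 μM) was then added, and cells were harvested 10 min later. Lysis was in TBS/1% Triton X-100. Samples were run on SDS-PAGE and blotted to PVDF, with blocking in 5% milk/0.1% Tween-20. Anti-puromycin was applied overnight at 4 °C, then HRP secondary 1 h at room temperature. Detection was by ECL, normalised to β-actin.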

[7] = tested on: HeLa cells; conditions: MTT assay; cited from earlier work
[8] = Solubility in water or PBS; type: physicochemical
[9] = tested on: A2780 ovarian cancer xenografts; assay: In vivo tumor growth inhibition, A2780 ovarian cancer xenografts; design: species or system NSG mice
In short: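 NSG mice, about 7 weeks old, received A2780 tumour fragments from propagation mice implanted subcutaneously in the left flank. Groups of at least five were treated once tumours exceeded 100 mm3. Dosing was tail-vein injection twice weekly with vehicle (20% DMSO/PBS) or 5, 10 or 20 mg/kg test compound. Body weight and caliper tumour volume were tracked blinded over 27 days. Endpoints were a dimension >30 mm or burden […]; survival was compared with vehicle.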

[10] = PBS pH 7.4; cited from earlier work
[11] = tested on: HeLa cells; assay: Intracellular luminescence by confocal fluorescence microscopy; type: cell-based; conditions: 10 μM, 2 h
In short: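 HeLa cells were kept in DMEM with 10% FBS at 37 °C and 5% CO2. 1 × 10^5 cells were seeded on glass-bottom dishes, and after 24 h they were exposed to the test compound (10 μM in DMEM) for 2 h. Cells were then washed with PBS and imaged in HEPES imaging buffer, pH 7.4. Confocal excitation was 405 nm with 410–550 nm emission. Corrected total cell fluorescence was averaged over at least ten cells.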

[12] = tested on: CHOP; assay: CHOP expression Western blot; type: cell-based; conditions: HeLa cells, 10 μM, 24 h
In short: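 HeLa cells were exposed for 24 h to 10 μM test compound or DMSO vehicle. Lysis was in TBS (pH 7.5) with 1% Triton X-100, DNase and protease inhibitors, on ice 30 min. Samples were run on SDS-PAGE and blotted to PVDF. Blocking was 5% BSA/0.1% Tween-20. Anti-CHOP was applied overnight at 4 °C, then HRP secondary 1 h at room temperature. Detection was by ECL, with β-actin as loading control.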

[13] = air-equilibrated PBS; cited from earlier work
[14] = tested on: HeLa cells; assay: Thioflavin T; type: cell-based; conditions: 10 μM, 30 min post-treatment
In short: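 About 1 × 10^5 HeLa cells were seeded on glass-bottom dishes. After 24 h they were loaded with 5 μM ThT for 2 h, washed, and given fresh medium. Test compound (10 μM) was added in imaging buffer. Confocal images were taken at 0 and 30 min (ex 405 nm, em 410–550 nm). Corrected total cell fluorescence was computed as integrated density minus cell area × mean background.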

[15] = Biodistribution in mice; type: in vivo; conditions: BALB/c mice
In short: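 Female BALB/c mice, 6 weeks old, received a 99mTc tricarbonyl isonitrile analogue (51–104 μCi) with the Re test compound (0.2 μmol; 10 μmol/kg) together through a tail vein catheter in 10% EtOH/saline. Animals were killed at 1, 2 and 4 h, and blood (cardiac puncture), organs, muscle, femur and urine were collected. For Re, tissues were digested in nitric acid for 20 h at 25 °C and measured by ICP-OES with a 20 ppm Tb internal standard. Results were expressed as %ID/g.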

[16] = Maximum tolerated dose; type: in vivo; conditions: injections in mice
[17] = a week in aqueous solution, even in the presence of glutathione; cited from earlier work
[18] = tail vein injection, 0.2 μmol Re / ~100 μCi 99mTc

Molecule | emission maximum λ [1] [nm] | emission quantum yield Φ [1] | IC50 [2] | luminescence lifetime τ [3] [μs] | luminescence lifetime τN2 [3] [μs] | Epc [4] [V vs SCE] | inhibition of protein synthesis (puromycin incorporation) [6] | CHOP expression [12] | increase in ThT fluorescence [14] | also measured
O=S(=O)([O-])C(F)(F)F.[C-]#[N+]c1ccc(C)cc1.[C-]#[O+].[C-]#[O+].[C-]#[O+].[Re+].c1ccc(-c2ccccn2)nc1 [TRIP-3a, fac-[Re(CO)3(bpy)(ptolICN)]OTf] | 523 | 6.3 ± 0.2% | 27.5 ± 0.6 µM | 0.7 | 1.0 | −1.18 | not effective translation inhibitors | – | – | change in mitochondrial morphology (mitochondrial fission) [5]: did not give rise to any changes in mitochondrial morphology
Cc1ccc2ccc3ccc(C)nc3c2n1.O=S(=O)([O-])C(F)(F)F.[C-]#[N+]c1ccc(C)cc1.[C-]#[O+].[C-]#[O+].[C-]#[O+].[Re+] [TRIP-1a, fac-[Re(CO)3(dmphen)(ptolICN)]OTf] | – | – | – | – | 3.5 | −1.25 | most efficient inhibition of protein synthesis | induce CHOP expression | ≥ 2 fold | IC50 [7]: 1.4 ± 0.2 µM; solubility [8]: up to 2 mM; effect on tumor growth rate ([9]; 5 mg/kg i.v. twice weekly, 20% DMSO/PBS): no effect on tumor growth rate; effect on tumor growth rate ([9]; 10 mg/kg i.v. twice weekly, 20% DMSO/PBS): no effect on tumor growth rate; effect on tumor growth ([9]; 20 mg/kg i.v. twice weekly, 20% DMSO/PBS): inhibit tumor growth; also recorded: significantly inhibits tumor growth; prolongation of survival relative to the control group ([9]; 20 mg/kg twice weekly): 150%; average tumor volume relative to the vehicle-treated group ([9]; 20 mg/kg, days 10 to 20 after beginning treatment): less than half; side effects / body weight changes ([9]; highest concentrations of TRIP-1a, tumor-bearing NSG mice): minimal body weight changes; local reaction on administration ([9]; i.v. formulation in 20% DMSO/PBS): severe local inflammation; emission maximum λ [10]: 505 nm; emission quantum yield Φ [10]: 3.1 ± 0.3%; intracellular localization pattern [11]: primarily localized around the nucleus in a punctate pattern; luminescence lifetime τ [13]: 1.1^c μs; rhenium content in blood, muscle and bone ([15]; ICP-OES): below detectable levels; heart and lung accumulation [15, 18]: accumulate in the heart and lungs; kidney uptake [15, 18]: large; liver uptake [15, 18]: moderate; spleen uptake [15, 18]: taken up to a much higher extent in this organ compared to TTIP; maximum tolerated dose, no obvious sign of distress [16]: ≥ 40 mg/kg; degradation in aqueous solution [17]: no measurable degradation
fac-[Re(CO)3(dmbpy)(ptolICN)]OTf [TRIP-4a] | 516 | 6.7 ± 0.1% | 7.6 ± 0.3 µM | 0.8 | 1.3 | −1.30 | – | – | – | –
Cc1ccc(N=[C]=[Re+]2(=[C]=O)(=[C]=O)(=[C]=O)[N]3C=CC=c4ccc5c(c43)[N]2C=CC=5)cc1.O=S(=O)([O-])C(F)(F)F [TRIP-2a, fac-[Re(CO)3(phen)(ptolICN)]OTf] | 512 | 5.3 ± 0.4% | 5.8 ± 0.5 µM | 1.8 | 10.9 | −1.18 | – | – | – | –
N.N.[Cl][Pt][Cl] [cisplatin, reference compound] | – | – | – | – | – | – | – | – | – | IC50 [7]: 6.6 ± 0.7 µM
fac-[Re(CO)3(CF3bpy)(ptolICN)]OTf [TRIP-6a] | 584 | 0.8% and 0.8 ± 0.1% | 53 µM and 53.1 µM | 0.1 | 0.1 | – | not effective translation inhibitors | except for the least cytotoxic compound TRIP-6a | unable to change the ThT fluorescence levels relative to untreated cells | change in mitochondrial morphology (mitochondrial fission) [5]: did not give rise to any changes in mitochondrial morphology
fac-[Re(CO)3(tbutylbpy)(ptolICN)]OTf [TRIP-7a] | 518 | 7.7 ± 0.2% | 1.2 ± 0.5 µM | 0.7 | 1.6 | −1.30 | most efficient inhibition of protein synthesis | induce CHOP expression | ≥ 2 fold | intracellular localization pattern [11]: distributed evenly throughout the cytoplasm
fac-[Re(CO)3(dmobpy)(ptolICN)]OTf [TRIP-5a] | 525 | 3.9 ± 0.3% | 8.4 ± 1.9 µM | 0.4 | 0.7 | −1.33 | – | – | – | –

Reference: paper PMC8114230 (Inorganic chemistry, 2020)
